In ChEMBL document CHEMBL1152668, “Synthesis, reactivity and biological evaluation of novel halogenated tripentones” (Bioorg Med Chem, 2009):
The source made the active and inactive calls. No cut-off for these calls is given here.

Columns and labels:
HCT-15 = test: Cytotoxicity against human HCT15 cells at 0.05 to 1000 nM after 72 hrs by MTS assay; type: functional, cell-based
Summary of the method: (§1)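 Cultured in RPMI medium under 5% CO2, then seeded in 96-well plates and treated 24 h later with DMSO solutions at 0.05 nM–1 µM, with 1% DMSO vehicle controls. After 72 h exposure, MTS incubated 3 h at 37 °C and absorbance read at 490 nm. Inhibition = (1 − OD490 treated/OD490 control)×100; IC50 from separate duplicate experiments.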

Vero = test: Cytotoxicity against african green monkey Vero cells at 0.05 to 1000 nM after 72 hrs by MTS assay; type: cell-based; conditions: chlorocebus sabaeus, 1 µM
Summary of the method: (§2)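 Cells maintained in D-MEM with 10% fetal calf serum, penicillin, streptomycin and fungizone under 5% CO2. Plated in 96-well plates and dosed 24 h later with compound in DMSO, 0.05 nM to 1 µM, with 1% DMSO vehicle controls. After 72 h, MTS added for 3 h at 37 °C and A490 read. Inhibition = (1 − OD treated/OD control)×100; IC50 from separate duplicates.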

HCT-116 = test: Cytotoxicity against human HCT116 cells at 0.05 to 1000 nM after 72 hrs by MTS assay; type: functional, cell-based; summary of the method: as §1
MRC5 = test: Cytotoxicity against human MRC5 cells at 0.05 to 1000 nM after 72 hrs by MTS assay; type: cell-based; conditions: mrc5, 72 h, 1 µM; summary of the method: as §2
HL-60 = test: Cytotoxicity against human HL60 cells at 0.05 to 1000 nM after 72 hrs by MTS assay; type: functional, cell-based; summary of the method: as §1
KB [1] = test: Growth inhibition of human KB cells at 10 uM after 72 hrs by MTS assay; type: functional; conditions: read-out: GI
MCF7 = test: Cytotoxicity against human MCF7 cells at 0.05 to 1000 nM after 72 hrs by MTS assay; type: functional, cell-based; summary of the method: as §1
KB [2] = test: Growth inhibition of human KB cells at 1 uM after 72 hrs by MTS assay; type: functional; conditions: read-out: GI
KB [3] = test: Cytotoxicity against human KB cells at 0.05 to 1000 nM after 72 hrs by MTS assay; type: functional, cell-based; summary of the method: as §2
L1210 = test: Cytotoxicity against mouse L1210 cells after 72 hrs by MTS assay; type: functional, cell-based; conditions: L1210, 72 h

SMILES	inhibition of growth at 10 µM (KB [1])	inhibition of growth at 1 µM (KB [2])	IC50 (L1210)	also measured
COc1ccc(-c2csc3c2-n2cccc2C3=O)cc1O	86%	86%	4 nM	Activity (HCT-15): Active; Activity (Vero): Non-toxic; Activity (HCT-116): Active; Activity (MRC5): Non-toxic; Activity (HL-60): Active; Activity (MCF7): Active; Activity (KB [3]): Active
COc1ccc(-c2cc3n(c2)-c2c(-c4ccc(OC)c(O)c4)csc2C3=O)cc1	98%	94%	113 nM	–
COc1ccc(-c2csc3c2-n2cc(-c4cccnc4)cc2C3=O)cc1O	64%	20%	–	–
COc1ccc(-c2csc3c2-n2cc(Br)cc2C3=O)cc1O	94%	94%	17 nM	–
COC(=O)/C=C/c1cc2n(c1)-c1c(-c3ccc(OC)c(O)c3)csc1C2=O	1%	3%	–	–
COc1ccc(-c2csc3c2-n2cc(-c4ccc(OC)c(OC)c4)cc2C3=O)cc1O	97%	15%	–	–
COc1ccc(-c2csc3c2-n2cc(-c4cc(OC)c(OC)c(OC)c4)cc2C3=O)cc1O	35%	–	–	–
COc1ccc(-c2cc3n(c2)-c2c(-c4ccc(OC)c(O)c4)csc2C3=O)cc1O	90%	15%	–	–
